EWS-Fli inh = EWS/Fli transcriptional activity inhibition; A673 NR0B1-luciferase reporter, viability-normalised; inhibition, % at 12.6 µM; 350,000 tested, 0.67% active;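 active = mean inhibition of at least 50% after viability correction, with every replicate also passing that limit; inconclusive = mean reaches 50% but only one of two replicates passes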;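 note: firefly luciferase signal divided by Alamar Blue viability fluorescence both relative to DMSO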
CFTR F508del cor = CFTR F508del correction in bronchial cells | CFBE cells, YFP halide quenching; stimulated with forskolin plus potentiator P3; % fluorescence drop versus neutral controls | activity (quench increase), % at 7.58 µM | 350,000 tested, 0.36% active;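 active = mean added fluorescence quench of at least 8% versus neutral control, with both replicates also reaching 8%; inconclusive = only one of the mean or replicate conditions met; inactive = mean below 8% and not both replicates reaching 8%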;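 note: cells transiently co-express mutant CFTR-F508del with the halide-sensitive YFP; corrector assay measuring rescue of mutant channel to the surface after 24 h compound exposure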
FN deposition inh = fibronectin deposition inhibition | 350,000 tested, 0.086% active | inhibition, % at 12.6 µM | AID 743247 | AH1F fibroblasts, Alexa488-fibronectin deposition fluorescence, overnight;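 active = mean inhibition across replicates of 30% or more, regardless of how many single replicates reach that level; inconclusive = mean under 30% yet at least half of replicates reach 30%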
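Material: AH1F fibroblast monolayer depositing Alexa488-labelled fibronectin into matrix / Amount: 10000 AH1F cells per well / Signal: fluorescence 485/525 nm / Medium: DMEM, 2% serum / Compound: single dose, pinned / Incubation: 1 h cell adhesion before compound, then overnight fibronectin incubation / Reagent: Alexa488-FN, 24 nM final / Read-out: inhibition of fibronectin deposition signal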
PGC1a acetyl inh = PGC1a acetylation modulation, inhibitor mode; U2OS PGC1a acetylation, AlphaScreen anti-acetyl-lysine; with virally co-expressed GCN5 acetyltransferase; inhibition, % at 15.6 µM; 350,000 tested, 0.17% active; AID 651687;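 active = every replicate shows inhibition of at least 40%; inconclusive = mean inhibition at least 40% but some replicate below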
Env fusion inh = inhibitors of HIV Env-mediated cell fusion | HeLa-JRFL Env/CEM21 cell fusion, luciferase | inhibition, % at 12.3 µM | 360,000 tested, 1.1% active;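 active = mean replicate inhibition score of at least 50 and every replicate individually at or above 50; inconclusive = only one of the two criteria met; inactive = mean below 50 and not all replicates reaching 50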
PAX8 inh HTS = lowers PAX8-driven luciferase in RMG-I cells | RMG-I TPO-luciferase reporter, SteadyGlo, 24 h | inhibition, % at 12.6 µM | 360,000 tested, 1.2% active | AID 652154;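 active = mean replicate inhibition at least 60% with every replicate also reaching 60%; inconclusive = only one of the two criteria is met; inactive = mean below 60% and not all replicates reaching 60%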;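 note: luciferase light reporting Pax8 driven TPO promoter activity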
Hits are given with their value; - = inactive; ? = inconclusive; . = no result given; [ ] = dose if it differs, or a comment. In the library only some 2.3% were active in any assay of this set; here they are far more common.

SMILES	EWS-Fli inh	CFTR F508del cor	FN deposition inh	PGC1a acetyl inh	Env fusion inh	PAX8 inh HTS
COc1cc2c(c(OC)c1OC)-c1ccc(NCc3ccccc3)c(=O)cc1C(NC(C)=O)CC2 (stereo not drawn)	-	-	-	.	-	84.3
CN1c2ccc(C#Cc3cccnc3)cc2[C@@H]2[C@@H](CCN2C(=O)C2CC2)[C@H]1CO	-	-	-	-	.	-
O=S(=O)(Cc1ccccc1)N1CC2(C1)[C@@H](c1ccccc1)[C@H](CO)N2CC1CC1	.	.	-	.	.	.
CCC(Sc1nc2ccsc2c(=O)n1-c1ccc(Cl)c(C)c1)C(=O)NCc1ccco1 (stereo not drawn)	.	.	-	.	65	.
C[C@H]1CCCCO[C@@H](CN(C)Cc2ccc(C(=O)O)cc2)[C@@H](C)CN([C@@H](C)CO)C(=O)c2cc(NS(=O)(=O)c3ccc(Cl)cc3)ccc2O1	-	-	-	-	-	86.6
CO[C@@H]1CN(C)C(=O)c2cc(NS(=O)(=O)c3ccc(C)cc3)ccc2OC[C@H](C)NC[C@@H]1C	-	-	-	-	-	-
Cc1cccc(N2CCN(C(=O)c3c(-c4ccccc4Cl)noc3C)CC2)c1C	53	14	-	.	-	-
COc1ccc(CN(C)C[C@@H]2OCCCC[C@H](C)Oc3ccc(NC(=O)Nc4ccc(C(F)(F)F)cc4)cc3C(=O)N([C@@H](C)CO)C[C@H]2C)cc1	72.2	-	.	-	-	87.5
O=C(CCNS(=O)(=O)c1cccc2nonc12)NC1CCCc2ccccc21 (stereo not drawn)	.	.	35.5	-	-	.
CCc1ccn2cc(-c3ccc4c(c3)OCO4)nc2c1	83.1	-	-	-	-	80.2
Cc1cccc(/C=N\Nc2cn[nH]c(=O)c2Cl)c1	.	.	-	-	72.7	.
Cc1ccc(/C=C/c2nc3ccccc3c(=O)[nH]2)cc1	69.6	-	-	-	-	-
COc1ccc(Cl)cc1NC(=O)CN(C)CC(=O)Nc1ccccc1N1CCOCC1	62	-	-	.	-	-
C[C@@H]1CN(C)C(=O)Cc2cc(NS(C)(=O)=O)ccc2O[C@@H]1CN(C)S(C)(=O)=O	.	.	-	.	.	.
CCOC(=O)CSC1=C(C#N)C(c2ccc(C)s2)CC(=O)N1 (stereo not drawn)	-	8.6	.	-	.	.
COc1ccc(S(=O)(=O)N(CCC(=O)O)Cc2ccccc2)cc1	-	-	-	-	-	-
COc1ccc(-c2cn(CC[C@@H]3CC[C@@H](NC(=O)Cc4ccccn4)[C@@H](CO)O3)nn2)cc1	-	-	.	-	-	62.1
COc1ccc(C(=O)Nc2ccc3c(c2)C(=O)N(C)C[C@@H](OC)[C@@H](C)CN(C(C)=O)[C@@H](C)CO3)cc1	-	-	-	-	.	.
CC(NC(=O)Cc1cccs1)C(c1cccs1)N1CCN(c2ccccc2F)CC1 (stereo not drawn)	.	.	-	-	61.7	.
Cc1ccc(N2CCN(c3ncccc3[N+](=O)[O-])CC2)c(C)c1	-	-	-	-	-	-
CCOC(=O)Cn1c(S(=O)(=O)Cc2ccc(Cl)cc2)nc(-c2ccccc2)c1-c1ccccc1	.	.	-	-	113.9	.
CN(Cc1ccccc1)C1=CC(=[N+]2CCCC2)CC(C)(C)C1	-	-	-	-	60.4	-
Nc1ccc(-c2c3ccc(=O)cc-3oc3cc(O)ccc23)cc1C(=O)O	-	8.8	-	.	-	-
CCOc1ccc(/C=C2\SC(=S)N(CCCC(=O)NCCCN3CCOCC3)C2=O)cc1	81	-	-	-	?	-
COc1ccc(S(=O)(=O)N2CCN(CCOc3ccc(Br)cc3)CC2)cc1OC	-	-	-	-	-	-
SMILES	EWS-Fli inh	CFTR F508del cor	FN deposition inh	PGC1a acetyl inh	Env fusion inh	PAX8 inh HTS
CCC1=Nc2cc(C(=O)NCc3ccco3)ccc2Sc2ccc(Cl)cc21	.	.	-	.	?	-
C[C@H]1CN([C@@H](C)CO)C(=O)c2cccc(NC(=O)c3nc4ccccc4s3)c2O[C@H]1CN(C)CC1CC1	-	-	.	-	-	-
COC(=O)[C@]12C[C@H](CC(=O)NCc3ccc(OC)c(OC)c3)C(=O)N(Cc3ccc4c(c3)OCO4)C1=C[C@H](C(C)(C)C)O[C@@H]2C	-	-	-	.	-	79
Cc1cc(C(=O)Nc2cnc3ccccc3c2)ccc1[N+](=O)[O-]	-	-	-	.	-	-
CSC1=C(C#N)C(c2ccc3c(c2)OCO3)C2=C(CCCC2=O)N1 (stereo not drawn)	.	.	-	-	-	-
CN1C[C@@H]2[C@H](c3ccccc31)[C@H](CO)N2Cc1ccccc1F	-	-	.	-	.	-
CC(C)NC(=O)N(C)C[C@@H]1OCCCC[C@@H](C)Oc2ccc(NC(=O)Nc3ccc(F)cc3)cc2C(=O)N([C@@H](C)CO)C[C@H]1C	-	-	.	-	-	-
Cc1ccc(C(=O)Nc2cc3ccccc3oc2=O)cc1	79	.	.	-	-	-
O=C(C[C@H]1C[C@@H]2c3cc(NC(=O)c4cccnc4)ccc3O[C@@H]2[C@H](CO)O1)NCc1cccc(F)c1	-	-	-	-	-	-
Cc1nnc(C)n1/N=C/c1c(O)ccc2ccccc12	-	-	-	-	-	-
O=C(O)CCSc1nc2ccccc2s1	.	.	-	-	78	.
C[C@@H]1CCCCO[C@@H](CN(C)C(=O)Nc2ccc(F)cc2)[C@H](C)CN([C@H](C)CO)C(=O)c2cc(NS(=O)(=O)c3ccc(Cl)cc3)ccc2O1	-	-	-	-	-	91
COc1cccc(/C=N/NC(=S)Nc2cccc(C(=O)O)c2)c1O	61.2	-	-	.	-	-
C[C@H](CO)N1C[C@H](C)[C@H](CN(C)Cc2ccc(C(=O)O)cc2)OCCCC[C@H](C)Oc2ccc(NS(=O)(=O)c3ccc(Cl)cc3)cc2C1=O	-	-	-	-	-	-
CCCC#Cc1ccc2c(c1)O[C@H](CN(C)S(=O)(=O)c1cccc(OC)c1)[C@H](C)CN([C@H](C)CO)S2(=O)=O	-	-	-	-	-	-
Cn1cccc1/C=C1\SC(=Nc2ccccc2)NC1=O	-	15	-	-	-	-
COc1cccc(-n2c(-c3ccccc3)c[nH]c2=S)c1	-	-	-	.	-	-
O=C(NC1CCCC1)[C@H]1[C@H](CO)[C@H]2Cn3c(ccc(C4=CCCC4)c3=O)[C@@H]1N2C(=O)c1ccccc1	-	.	-	.	-	.
